From ChEMBL document CHEMBL1781895, “Lipid-like sulfoxides and amine oxides as inhibitors of mast cell activation” (Eur J Med Chem, 2011)
pIC50: −log10 of the molar value.

Assays:
RBL-2H3 [1] = assay: Inhibition of anti-DNP-IgE-induced degranulation in rat RBL2H3 cells assessed as beta-hexosaminidase release at 25 uM after 30 mins by fluorescence assay; assay type: functional; conditions: RBL-2H3, 0.5 h
How it was run: (§1)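 RBL-2H3 cells grown in 70% MEM with Earle's salts/20% RPMI 1640/10% FBS/2 mM L-glutamine, sensitised overnight with anti-DNP IgE ([…]), washed in Tyrode's buffer, preincubated 1 h at 37 °C with or without compound, then challenged with DNP-HSA for 15 min. Supernatant β-hexosaminidase read with 4-methylumbelliferyl-N-acetyl-β-D-glucosaminide (2.5 mM, citrate, 30 min, 37 °C), fluorescence 365/440 nm; duplicate aliquots.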

[2] = Cytotoxicity at rat RBL2H3 cells assessed as maximum tolerated concentration by lactate dehydrogenase release assay; assay type: cell-based; conditions: RBL-2H3 cells, read-out: Activity
RBL-2H3 [3] = assay: Inhibition of anti-DNP-IgE-induced degranulation in rat RBL2H3 cells assessed as beta-hexosaminidase release after 30 mins by fluorescence assay; assay type: functional, cell-based; conditions: RBL-2H3, 0.5 h; how it was run: as §1

Row | Compound | inhibition at 25 µM (RBL-2H3 [1]) [%] | MNTC [2] [µM] | pIC50 (RBL-2H3 [3])
1 | CCCCCCCCCCCC[N+](C)(C)[O-] | 40 | – | –
2 | CCCCCCCCCCCCCCCCCCCCc1ccc(S(N)(=O)=O)cc1 | 12 | – | –
3 | CCCCCCCCCCCC[S+]([O-])C1CCCCC1OC(C)=O (configuration not stated) | 73 | 100 | –
4 | CCCCCCCCCCCC[S+]([O-])CC[S+]([O-])CC (configuration not stated) | 51 | 100 | –
5 | CCCCCCCCCCCCC1[S+]([O-])CCC[S+]1[O-] (configuration not stated) | 80 | 100 | 4.97
6 | CCCCCCCCCCCC[S+]([O-])c1ccccc1[S+](C)[O-] (configuration not stated) | 72 | 100 | –
7 | CCCCCCCCCCCC[S+]([O-])c1ccccc1O (configuration not stated) | 30 | 100 | –
8 | CCCCCCCCCCCCCC[N+](C)(C)[O-] | 95 | 100 | 4.97
9 | CCCCCCCCCCCCCCCCC(C(=O)O)C(O)(CC(=O)O)C(=O)O (configuration not stated) | 36 | – | –
10 | CCCCCCCCCCCC[S+]([O-])[C@@H]1CCCC[C@H]1O (relative stereo) | 69 | 100 | –
11 | CCCCCCCCCCCCCCCC(=O)OC[C@H](O)[C@H]1OC(=O)C(O)=C1O [ASCORBYL PALMITATE] | 38 | – | –
12 | CCCCCCCCCCCC[S+](C)[O-] (configuration not stated) [DODECYL METHYL SULFOXIDE] | 66 | 100 | –
